Test results as given in paper PMC3401285 (Bioorganic & medicinal chemistry letters, 2012).

What was measured:
Type in all cases: cell-based
human M4 receptor = molecular target: T1, human M4 receptor (Homo sapiens, UniProt P08173); experiment: Calcium mobilization assay, potency determination; details: for %AChmax ± SEM: efficacy as % of maximal ACh response, hM4; for hM4 PAM activity (in words): hM4, text statement
T1 sequence (P08173 1-479): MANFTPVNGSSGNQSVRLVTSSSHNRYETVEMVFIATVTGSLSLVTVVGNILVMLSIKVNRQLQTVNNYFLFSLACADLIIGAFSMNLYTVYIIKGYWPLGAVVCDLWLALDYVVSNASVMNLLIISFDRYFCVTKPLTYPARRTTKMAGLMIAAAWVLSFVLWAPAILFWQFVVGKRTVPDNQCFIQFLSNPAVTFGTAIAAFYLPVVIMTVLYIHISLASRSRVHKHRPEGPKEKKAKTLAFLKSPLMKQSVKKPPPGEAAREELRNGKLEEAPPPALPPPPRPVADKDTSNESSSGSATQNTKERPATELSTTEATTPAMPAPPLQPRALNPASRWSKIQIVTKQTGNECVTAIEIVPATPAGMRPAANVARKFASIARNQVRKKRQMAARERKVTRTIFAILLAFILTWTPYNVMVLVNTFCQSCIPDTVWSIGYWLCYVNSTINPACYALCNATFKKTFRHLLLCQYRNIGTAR

M5 = molecular target: T2, M5 (Homo sapiens, UniProt P08912); experiment: Muscarinic selectivity panel, calcium mobilization; details: concentration up to 30 µM
T2 sequence (P08912 1-532): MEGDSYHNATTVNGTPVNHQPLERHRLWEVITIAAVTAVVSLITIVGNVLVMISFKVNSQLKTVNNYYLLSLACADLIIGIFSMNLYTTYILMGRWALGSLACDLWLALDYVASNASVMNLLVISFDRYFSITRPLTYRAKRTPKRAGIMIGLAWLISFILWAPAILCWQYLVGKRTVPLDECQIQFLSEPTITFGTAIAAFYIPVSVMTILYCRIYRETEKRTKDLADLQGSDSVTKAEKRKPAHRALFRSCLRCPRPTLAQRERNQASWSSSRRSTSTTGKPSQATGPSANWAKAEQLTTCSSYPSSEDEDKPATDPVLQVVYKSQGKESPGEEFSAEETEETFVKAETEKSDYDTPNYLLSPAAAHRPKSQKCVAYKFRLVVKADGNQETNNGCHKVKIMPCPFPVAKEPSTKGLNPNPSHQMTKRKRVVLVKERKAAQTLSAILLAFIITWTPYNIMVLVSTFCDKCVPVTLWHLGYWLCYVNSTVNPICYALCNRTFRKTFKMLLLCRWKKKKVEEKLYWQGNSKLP
Method in brief: (§1)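 CHO cells stably expressing the human receptor (M1 transfected into CHO K1; M3 and M5 lines donated), grown in Ham's F-12, 10% heat-inactivated FBS, 20 mM HEPES, 500 µg/mL G418. Cells plated at 15,000/well overnight (37 °C, 5% CO2), then loaded 45 min at 37 °C with Fluo-4 AM in HBSS, 20 mM HEPES, 2.5 mM probenecid. Compound preincubated 144 s (0.3% DMSO final) before ACh; calcium read kinetically at 37 °C.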

M1 = molecular target: T3, M1 (Homo sapiens, UniProt P11229); experiment: Muscarinic selectivity panel, calcium mobilization; details: concentration up to 30 µM
T3 sequence (P11229 1-460): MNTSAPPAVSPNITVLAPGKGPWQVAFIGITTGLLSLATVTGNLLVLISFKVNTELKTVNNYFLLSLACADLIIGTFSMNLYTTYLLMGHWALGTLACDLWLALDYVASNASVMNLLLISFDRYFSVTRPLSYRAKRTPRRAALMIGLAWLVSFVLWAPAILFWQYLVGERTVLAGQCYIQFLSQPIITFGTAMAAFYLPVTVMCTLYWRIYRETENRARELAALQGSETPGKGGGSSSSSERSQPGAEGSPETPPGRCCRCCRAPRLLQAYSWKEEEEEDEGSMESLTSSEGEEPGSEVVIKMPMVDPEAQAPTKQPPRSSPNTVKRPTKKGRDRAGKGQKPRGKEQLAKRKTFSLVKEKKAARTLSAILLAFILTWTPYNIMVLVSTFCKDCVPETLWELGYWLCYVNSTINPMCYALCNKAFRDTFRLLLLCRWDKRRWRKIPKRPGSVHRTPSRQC
Method in brief: as §1

M3 = M3 (Homo sapiens, UniProt P20309); experiment: Muscarinic selectivity panel, calcium mobilization; details: concentration up to 30 µM
Sequence of M3 (P20309 whole entry): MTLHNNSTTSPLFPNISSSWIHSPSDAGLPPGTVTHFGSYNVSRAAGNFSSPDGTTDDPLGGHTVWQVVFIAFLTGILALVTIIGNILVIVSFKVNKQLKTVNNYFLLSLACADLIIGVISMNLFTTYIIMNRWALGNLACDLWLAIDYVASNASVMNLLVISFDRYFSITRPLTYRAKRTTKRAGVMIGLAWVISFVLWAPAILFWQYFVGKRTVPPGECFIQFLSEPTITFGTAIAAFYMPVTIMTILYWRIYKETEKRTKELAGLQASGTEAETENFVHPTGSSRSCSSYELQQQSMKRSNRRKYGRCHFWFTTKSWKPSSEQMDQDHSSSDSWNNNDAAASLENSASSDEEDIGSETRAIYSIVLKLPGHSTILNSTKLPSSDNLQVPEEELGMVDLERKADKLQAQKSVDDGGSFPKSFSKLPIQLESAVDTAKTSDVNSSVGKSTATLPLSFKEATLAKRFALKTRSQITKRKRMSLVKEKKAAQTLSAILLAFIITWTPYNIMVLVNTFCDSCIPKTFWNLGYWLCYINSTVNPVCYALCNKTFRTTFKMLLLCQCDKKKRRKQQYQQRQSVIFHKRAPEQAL
Method in brief: as §1

M2 = molecular target: T4, M2 (Homo sapiens, UniProt P08172); experiment: Muscarinic selectivity panel, calcium mobilization; details: concentration up to 30 µM
T4 sequence (P08172 1-466): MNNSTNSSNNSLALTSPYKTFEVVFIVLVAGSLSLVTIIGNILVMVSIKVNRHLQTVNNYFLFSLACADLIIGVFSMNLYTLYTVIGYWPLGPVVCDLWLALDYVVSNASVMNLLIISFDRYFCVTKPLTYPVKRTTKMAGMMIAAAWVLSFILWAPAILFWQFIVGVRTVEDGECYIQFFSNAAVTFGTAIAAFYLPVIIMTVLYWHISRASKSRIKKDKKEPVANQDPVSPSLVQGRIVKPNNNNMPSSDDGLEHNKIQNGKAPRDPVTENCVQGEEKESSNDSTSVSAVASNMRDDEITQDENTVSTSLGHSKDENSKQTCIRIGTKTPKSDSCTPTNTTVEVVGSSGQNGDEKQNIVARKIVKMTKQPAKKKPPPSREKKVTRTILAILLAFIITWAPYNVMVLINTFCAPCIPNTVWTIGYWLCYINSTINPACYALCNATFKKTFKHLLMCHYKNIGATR
Method in brief: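 CHO cells stably expressing human M2 and cotransfected with chimeric Gqi5, grown in Ham's F-12, 10% heat-inactivated FBS, 20 mM HEPES, 500 µg/mL G418 plus 500 µg/mL hygromycin B. Plated at 15,000 cells/well overnight (37 °C, 5% CO2), then Fluo-4 AM loaded 45 min at 37 °C in HBSS, 20 mM HEPES, 2.5 mM probenecid. Compound preincubated 144 s (0.3% DMSO final) before ACh; fluorescence read at 37 °C.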

Compound	%AChmax ± SEM (human M4 receptor)	hM4 PAM activity (in words) (human M4 receptor)	also measured
O=C(Nc1nc2ccccc2s1)C1CCCCO1 (centres unmarked) [Compound 50]		not tolerated	
COc1ccc(C)c2sc(NC(=O)c3ccncc3)nc12 [Compound 21, N-(4-methoxy-7-methylbenzo[d]thiazol-2-yl)isonicotinamide]			activity at M5 (M5): inactive; activity at M1 (M1): inactive; activity at M3 (M3): inactive; activity at M2 (M2): inactive
COc1ccc(C)c2sc(NC(=O)C3CCCCO3)nc12 (centres unmarked) [Compound 16]		deleterious to activity	
COc1ccc(C)c2sc(C(=O)NC3CCCC3)nc12 [Compound 48]	Weak		

The next lines start with results.

%AChmax ± SEM (human M4 receptor)	hM4 PAM activity (in words) (human M4 receptor)	Compound	also measured
Weak		COc1ccc(C)c2sc(C(=O)Nc3ccncc3)nc12 [Compound 44]	
	deleterious to activity	COc1ccc(C)c2sc(NC(=O)C3CCCOC3)nc12 (centres unmarked) [Compound 17]	
Weak		COc1ccc(C)c2sc(C(=O)NC3COC3)nc12 [Compound 49]	
Weak		COc1ccc(C)c2sc(NC(=O)C(C)C)nc12 [Compound 7]	
